Calls of active or inactive are those of the source. The calls are words filed in the database; no cut-off is given here.
Tests used:
Plasmodium falciparum [1] = assay: Antimalarial activity against chloroquine/mefloquine-sensitive Plasmodium falciparum 3D7 infected-erythrocytes assessed as parasite growth inhibition after 48 to 54 hrs by SYBR green 1-based replication method; assay type: functional, organism-based
How it was run: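 Chloroquine- and mefloquine-sensitive 3D7 strain; growth inhibition measured with a SYBR Green I-based replication assay. IC50 reported as mean and standard deviation of three independent experiments.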

Plasmodium falciparum [2] = assay: Antimalarial activity against trophozoite stage of Plasmodium falciparum 3D7 infected-erythrocytes assessed as reduction in Leu efflux after 4 hrs by UPLC method; assay type: functional, organism-based; settings: 3D7, 4 h
How it was run: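 Trophozoite-stage 3D7-infected erythrocytes at 2% hematocrit and 10% parasitemia, cultured in medium lacking Leu and Val with D-norvaline as internal standard. Full concentration–response up to 1000 nM with a 4 h endpoint. Leu in the recovered conditioned medium quantified by UPLC (AccQ-Tag). Mean and standard deviation of three independent experiments.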

Plasmodium falciparum [3] = assay: Antimalarial activity against chloroquine-resistant, mefloquine-sensitive Plasmodium falciparum W2 assessed as parasite growth inhibition by [3H]hypoxanthine incorporation assay
Plasmodium falciparum [4] = assay: Antimalarial activity against mefloquine-sensitive Plasmodium falciparum 3D7 infected-erythrocytes assessed as parasite growth inhibition after 48 hrs by sandwich ELISA; assay type: functional; settings: 3D7, 48 h
Plasmodium falciparum [5] = assay: Antimalarial activity against trophozoite stage of Plasmodium falciparum 3D7 infected-erythrocytes assessed as reduction in Leu efflux at 160 nM after 120 mins by UPLC method; assay type: functional, organism-based
How it was run: (§1)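 Time course on 3D7-infected erythrocytes in medium lacking Leu and Val, with D-norvaline as internal standard. Exposure to 160 nM or DMSO, with conditioned medium sampled from 0 to 240 min. Leu in the medium measured by UPLC (AccQ-Tag), with a hyperbolic fit of the treated data. Points are the average of two technical replicates.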

Plasmodium falciparum [6] = assay: Antimalarial activity against trophozoite stage of Plasmodium falciparum 3D7 infected-erythrocytes assessed as inhibition of Leu efflux at 160 nM after 60 mins by UPLC method; assay type: functional; settings: 3D7, 4 h, in the assay text read “after 4 hrs” for “after 60 mins”; how it was run: as §1

IC50 (Plasmodium falciparum [2]) [nM] | Compound | IC50 (Plasmodium falciparum [1]) [nM] | IC90 (Plasmodium falciparum [3]) [nM] | IC90 (Plasmodium falciparum [4]) [nM] | Activity (Plasmodium falciparum [5]) | inhibition at 0.16 µM (Plasmodium falciparum [6]) [%]
5000 | NCCCNCC(O)c1cc(C(F)(F)F)nc2c(C(F)(F)F)cccc12 (stereo not given) | 1600 | – | – | – | –
210 | OC(CNCCC1CCCC1)c1cc(C(F)(F)F)nc2c(C(F)(F)F)cccc12 (stereo not given) | 120 | – | – | – | –
500 | OCCNCC(O)c1cc(C(F)(F)F)nc2c(C(F)(F)F)cccc12 (stereo not given) | 340 | 710 | – | – | –
180 | CCCCN(CCCN)CC(O)c1cc(C(F)(F)F)nc2c(C(F)(F)F)cccc12 (stereo not given) | 49 | – | – | – | –
14 | CC(C)NCC(O)c1cc(C(F)(F)F)nc2c(C(F)(F)F)cccc12 (stereo not given) | 7.4 | 13 | – | – | –
320 | CN(C)CCNCC(O)c1cc(C(F)(F)F)nc2c(C(F)(F)F)cccc12 (stereo not given) | 240 | 1300 | – | – | –
51 | C#CCCNCC(O)c1cc(C(F)(F)F)nc2c(C(F)(F)F)cccc12 (stereo not given) | 34 | – | – | – | –
360 | C#CCCN(CCCN)CC(O)c1cc(C(F)(F)F)nc2c(C(F)(F)F)cccc12 (stereo not given) | 140 | – | – | – | –
2600 | OC(CNc1ccccc1)c1cc(C(F)(F)F)nc2c(C(F)(F)F)cccc12 (stereo not given) | 2000 | 1200 | – | – | –
9.3 | CCCN(CCC)CC(O)c1cc(C(F)(F)F)nc2c(C(F)(F)F)cccc12 (stereo not given) | 4.7 | – | – | – | –
22000 | CCOCC(O)c1cc(C(F)(F)F)nc2c(C(F)(F)F)cccc12 (stereo not given) | 22000 | – | – | – | –
10 | CCCNCC(O)c1cc(C(F)(F)F)nc2c(C(F)(F)F)cccc12 (stereo not given) | 4.2 | 1 | – | – | –
15 | OC(CNC12CC3CC(CC(C3)C1)C2)c1cc(C(F)(F)F)nc2c(C(F)(F)F)cccc12 (stereo not given) | 5.9 | – | – | – | –
22 | O[C@@H](c1cc(C(F)(F)F)nc2c(C(F)(F)F)cccc12)[C@H]1CCCCN1 [(S,R)-MEFLOQUINE] | 9.1 | 16 | 146 | Active | 70
> 1000 | CC1(C)N=C(N)N=C(N)N1OCCCOc1cc(Cl)c(Cl)cc1Cl | – | – | – | – | –
590 | CC(C)N(CC(O)c1cc(C(F)(F)F)nc2c(C(F)(F)F)cccc12)C(C)C (stereo not given) | 350 | 12 | – | – | –
9 | CCCCNCC(O)c1cc(C(F)(F)F)nc2c(C(F)(F)F)cccc12 (stereo not given) | 4.9 | 5 | – | – | –
> 1000 | O=C1C(O)=C([C@H]2CC[C@H](c3ccc(Cl)cc3)CC2)C(=O)c2ccccc21 [ATOVAQUONE] | 0.6 | – | – | – | –
13 | OC(CNCCc1ccccc1)c1cc(C(F)(F)F)nc2c(C(F)(F)F)cccc12 (stereo not given) | 8.5 | 11 | – | – | –
140 | C#CCNCC(O)c1cc(C(F)(F)F)nc2c(C(F)(F)F)cccc12 (stereo not given) | 110 | 1400 | – | – | –
9.7 | OC(CNC1CCCCC1)c1cc(C(F)(F)F)nc2c(C(F)(F)F)cccc12 (stereo not given) | 3.8 | 6 | – | – | –

Source: ChEMBL document CHEMBL4428069, “Parallel inhibition of amino acid efflux and growth of erythrocytic Plasmodium falciparum by mefloquine and non-piperidine analogs: Implication for the mechanism of antimalarial action” (Bioorg Med Chem Lett, 2016)
